Experimental data collected from several papers.
Lines come from different studies, so protocols differ.
Target: Insulin receptor-related protein (INSRR, Homo sapiens, UniProt P14616)

COc1cc(Nc2ncc(F)c(Nc3ccc4c(n3)NC(=O)C(C)(C)O4)n2)cc(OC)c1OC  inhibition (binding, competition with immobilised ligand; 10 µM): 53%
CC(C)(C)c1cc(C=C(C#N)C#N)cc(Br)c1O  remaining activity (enzyme activity, inhibitor; 0.5 µM): 103%
C#Cc1n[nH]c2c(-c3cn([C@@H](C)c4ccccc4)c(=O)[nH]c3=O)cc(F)cc12  inhibition (enzyme activity, inhibitor; 0.1 µM): 6.9%
Cn1cc(-c2cc(F)cc(N3CCn4c(cc5c4CCCC5)C3=O)c2CO)cc(Nc2ccc(N3CCN(C4COC4)CC3)cn2)c1=O  inhibition (enzyme activity, inhibitor; 0.1 µM): 15%
Nc1ncc(-c2nc(N3CCOCC3)nc(N3CCOCC3)n2)c(C(F)F)n1  remaining binding (binding, competition with immobilised ligand; 10 µM): 80%
Cn1cncc1[C@](O)(COc1ccc(C#N)cc1-c1ccc(OC(F)(F)F)cc1)c1ccc(C#N)cc1  remaining binding (cell-free assay, competition with immobilised ligand; 1 µM): 93%
Cc1nn(C)cc1-c1nc2c(N3CCN(Cc4ccc(Cl)cc4)CC3)c(Cl)cnc2[nH]1  remaining binding (binding, competition with immobilised ligand; 1 µM): 100%
COc1ncccc1-c1cnn2ccc(N3CCN(C(=O)OC(C)C)CC3)nc12  remaining binding (binding, competition with immobilised ligand; 1 µM): 96%
C#Cc1n[nH]c2c(-c3cn(C(C)c4ccccn4)c(=O)[nH]c3=O)cc(F)cc12 (centres unmarked)  inhibition (enzyme activity, inhibitor; 1 µM): 0.7%
O=c1[nH]c2ccccc2n1C1CCN(Cc2ccc(-c3[nH]c4cc5ncnc5cc4nc3-c3ccccc3)cc2)CC1  remaining signal (cell-free assay; 0.5 µM): 101%
Cn1cc(-c2cccc(N3CCc4c(sc5c4CC(C)(C)C5)C3=O)c2CO)cc(Nc2ccncn2)c1=O  inhibition (enzyme activity, inhibitor; 1 µM): 2%
